Results pooled from the literature.
Compare with care: the assays were run in different laboratories.
STING1 H232R: Stimulator of interferon genes protein (STING1, Homo sapiens, UniProt Q86WV6, H232R)

Compound	target	assay	setting	quantity	result
CC(C)C[C@@H]1NC(=O)[C@H](Cc2ccc(O)cc2)NC(=O)[C@H](C(C)C)NC(=O)[C@H](Cc2ccc(O)cc2)NC(=O)[C@H](CC(N)=O)NC(=O)[C@H](Cc2ccccc2)N(C)C(=O)[C@@H]2CCCN2C(=O)[C@H](Cc2ccc(O)cc2)NC(=O)[C@H](C(C)C)NC(=O)[C@H](CC(C)C)NC(=O)[C@H](Cc2ccccc2)NC(=O)CSC[C@@H](C(=O)NCC(N)=O)NC1=O	STING1 H232R	ligand displacement, TR-FRET	–	IC50	38000 nM
Nc1nccc(-c2cccc(-c3ccccc3)c2)n1	Phosphatidylinositol 5-phosphate 4-kinase type-2 gamma (PIP4K2C, Homo sapiens, UniProt Q8TBX8)	binding	–	Kd	64 nM
CC(C)C[C@H](NC(=O)[C@H](Cc1ccccc1)NC(=O)[C@H](Cc1ccc(O)cc1)NC(=O)CNC(=O)[C@H](CCCCN)NC(=O)[C@H](CO)NC(=O)[C@H](CCC(N)=O)NC(=O)CNC(=O)[C@@H](NC(=O)[C@H](CO)NC(=O)[C@@H]1CCCN1C(=O)[C@H](CO)NC(=O)[C@H](CCC(N)=O)NC(=O)[C@H](Cc1ccc(O)cc1)NC(=O)[C@H](CCC(=O)O)NC(=O)[C@H](C)NC(=O)[C@H](CCCCN)NC(=O)[C@@H](N)Cc1ccccc1)C(C)C)C(=O)N[C@@H](Cc1ccccc1)C(=O)N[C@@H](CCCNC(=N)N)C(=O)N1CCC[C@H]1C(=O)N[C@@H](CCCNC(=N)N)C(=O)N[C@@H](CC(N)=O)C(N)=O	Neuromedin-U receptor 1 (NMUR1, Homo sapiens, UniProt Q9HB89)	inositol phosphate, agonist	–	EC50	0.447 nM
CCCCCCCCCCCCCC1OC(=O)/C1=C\CCCCC(N)=O (stereo not drawn)	Phosphatidylserine lipase ABHD16A (Homo sapiens, UniProt O95870)	cell-free assay, inhibitor	–	IC50	200 to 500 nM
CC(C)[C@@H]1NC(=O)[C@@H]2CCCN2C(=O)[C@H](Cc2ccccc2)NC(=O)CSC[C@@H](C(=O)N[C@@H](Cc2ccc(O)cc2)C(N)=O)NC(=O)[C@H](Cc2c[nH]c3ccccc23)NC(=O)[C@H](CCCCN)NC(=O)[C@H](Cc2ccccc2)N(C)C(=O)[C@H](Cc2ccccc2)NC1=O	STING1 H232R	binding, SPR	–	Kd	250 nM
Cn1cc(-c2cc(F)cc(N3CCn4c(cc5c4CCCC5)C3=O)c2CO)cc(Nc2ccc(N3CCN(C4COC4)CC3)cn2)c1=O	Tyrosine-protein kinase Lck (LCK, Homo sapiens, UniProt P06239)	enzyme activity, inhibitor, FRET	–	Ki	1070 nM
CCC(C)c1cccc(C(C)CC)c1O (stereo not drawn)	Potassium/sodium hyperpolarization-activated cyclic nucleotide-gated channel 1 (Hcn1, Mus musculus, UniProt O88704)	ion current, two-electrode voltage clamp	oocytes	IC50	~30000 nM
c1c[nH]cn1	Nitric oxide synthase, inducible (Nos2, Mus musculus, UniProt P29477)	binding	–	Kd	56000 nM
C[C@H]1CCC[C@H](O)CCC/C=C/c2cc(O)cc(O)c2C(=O)O1	Estrogen receptor beta (ESR2, Homo sapiens, UniProt Q92731)	reporter gene, agonist, luciferase	–	EC50	0.44 nM
CC(C)CCC[C@@H](C)[C@H]1CC[C@H]2[C@@H]3C[C@@H](n4cncc4CCN)[C@@]4(O)C[C@@H](O)CC[C@]4(C)[C@H]3CC[C@]12C	Bifunctional epoxide hydrolase 2 (EPHX2, Homo sapiens, UniProt P34913)	enzyme activity, inhibitor	–	IC50	> 100000 nM
O=C(Nc1ccc(I)cc1)N1CCC(n2c(=O)[nH]c3c(Br)cccc32)CC1	N-glycosylase/DNA lyase (OGG1, Homo sapiens, UniProt O15527)	enzyme activity, inhibitor, fluorescence	–	IC50	342 nM
CN1CCC[C@H]1c1cccnc1	Urea transporter 1 (Slc14a1, Rattus norvegicus, UniProt P97689)	transporter uptake, inhibitor	–	IC50	~40000 nM
